# 5-HT1A blocker – blocks the human serotonin 5-HT1a receptor. P08908. CHO 5-HT1a Ga15 NFAT-bla reporter, antagonist mode. inhibition, % at 10 µM. 62,000 tested, 0.68% active. AID 612;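 active = inhibition above the mean of all tested compounds plus 3 SD, cut at about 43% in these data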;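 note: receptor stimulated by 5-CT agonist at 100 nM near EC80; beta-lactamase reporter measured by ratiometric fluorescence of a cleavable substrate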
# Target sequence (P08908 whole entry, looked up): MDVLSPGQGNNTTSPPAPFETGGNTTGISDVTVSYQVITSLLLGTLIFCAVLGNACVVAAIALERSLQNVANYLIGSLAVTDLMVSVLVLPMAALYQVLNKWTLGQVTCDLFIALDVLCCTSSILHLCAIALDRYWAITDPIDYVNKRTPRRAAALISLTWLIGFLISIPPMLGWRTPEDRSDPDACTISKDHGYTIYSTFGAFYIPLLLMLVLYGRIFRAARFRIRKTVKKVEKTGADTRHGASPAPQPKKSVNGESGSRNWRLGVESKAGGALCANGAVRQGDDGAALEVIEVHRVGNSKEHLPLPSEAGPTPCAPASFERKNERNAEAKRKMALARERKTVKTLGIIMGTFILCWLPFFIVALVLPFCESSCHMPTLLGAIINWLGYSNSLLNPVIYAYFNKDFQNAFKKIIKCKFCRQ
# HTR1E antagonist – 5-HT1E (human) receptor antagonism; P28566; CHO 5-HT1E Ga15 NFAT-bla reporter, FRET, antagonist; inhibition, % at 6 µM; 65,000 tested, 0.99% active;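 active = inhibition above a set limit, the mean inhibition across every tested compound plus 3 SD, cut at about 29% in these data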;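 note: signal is the 460 over 535 nm emission ratio of beta-lactamase substrate; 0% = agonist plus DMSO wells and 100% = wells without agonist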
# S1P1 ag-PAM – activates or potentiates agonism at human S1P1 receptor | P21453 | S1P1 CRE-bla cells, forskolin, beta-lactamase FRET, potentiator mode; S1P1 agonist co-added at EC20, 2 nM; 100% = saturating reference agonist, 0% = basal | activation, % at 9.5 µM | 56,000 tested, 0.57% active;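 active = activation above a cutoff set at the mean activation of all tested compounds plus 3 SD, cut at about 54% in these data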;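 note: forskolin at 4 µM as EC80 and the EC20 agonist is SEW2871; 100% = SEW2871 at its EC100 plus forskolin at EC80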
# HTR1E agonist – 5-HT1E (human) receptor agonism; P28566; 65,000 tested, 0.69% active; AID 574; activation, % at 6 µM; CHO 5-HT1E Ga15 NFAT-bla reporter, FRET; 0% DMSO wells, 100% control agonist wells;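 active = activation above a set limit, the screen-wide mean activation plus 3 SD, cut at about 8.5% in these data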;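 note: 100% = positive control agonist at 1 µM giving full maximal response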
# S1P3 agonist – agonists of human S1P3 receptor | Q99500 | S1P3 NFAT-BLA reporter cells, agonism, FRET ratio; relative to 1 µM S1P, basal subtracted | 60,000 tested, 0.1% active | activation, % at 4.5 µM;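 active = activation above the screen-wide mean plus 3 SD, cut at about 4.5% in these data, passing the limit was not always enough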
#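 Measure – % activation relative to 1 µM S1P (100%), per plate · System – stable CHO line with human S1P3, Gα16, NFAT-BLA reporter · Timing – cells plated overnight, compound 4 h 37 °C, substrate 2 h RT · Technique – fluorescent BLA substrate, ex 405 nm, em 460/535 nm ratio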
# 5HT1a ag – 5-HT1a (human) receptor agonism; P08908; CHO 5-HT1a Ga15 NFAT-bla reporter, FRET ratio; 0% basal, 100% maximal reference agonist; activation, % at 10 µM; 65,000 tested, 0.56% active; AID 567;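 active = activation above the screen-wide mean activation plus 3 SD, cut at about 19% in these data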;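 note: 0% = DMSO wells and 100% = 5-CT at EC100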
# An asterisk follows results filed as active; . = no result given. In the library only some 3% were active in any assay of this set; here they are far more common.
SMILES,5-HT1A blocker,HTR1E antagonist,S1P1 ag-PAM,HTR1E agonist,S1P3 agonist,5HT1a ag
Cc1cccc(-c2nc(CSCC(=O)N3CCN(Cc4ccc5c(c4)OCO5)CC3)c(C)o2)c1,13,6,58*,0,0,-1
CCOC(=O)CNc1nc(C#N)nc(N2CCOCC2)n1,-5,-2,0,-1,1,-2
COc1ccc(CN2CCC(C(=O)N3CCN(c4ccccc4F)CC3)CC2)cc1OC,2,-9,-22,0,-2,0
N#Cc1nc(-c2ccccc2Cl)oc1N1CCCCC1,.,33*,-15,0,-4,-1
CCCCCCC(=O)c1c(C)[nH]c(C(=O)OCC)c1C,4,36*,-31,0,-2,2
COc1ccc(OC)c(NS(=O)(=O)c2ccc3c(c2)CCC(=O)N3)c1,-5,-2,0,0,-1,-3
CC(=O)NC(CCS(C)(=O)=O)C(=O)N1CCc2ccccc21 (configuration not stated),2,5,-23,-1,1,-3
COc1cc([C@@H]2c3cc4c(cc3[C@H](O)[C@H]3COC(=O)[C@H]23)OCO4)cc(OC)c1OC,.,73*,-22,0,-6,-3
CC(=O)CC1(O)C(=O)N(CN2CCN(c3ccccc3)CC2)c2ccccc21 (configuration not stated),12,19,14,15*,-1,0
CC1(C)CC(=O)C(C=Nc2cccnc2)=C(O)C1,34,33*,-7,0,-2,0
Cc1cccc(N(CC(=O)N2CCCC2)S(=O)(=O)c2ccccc2)c1,8,15,4,-1,0,-1
CCOc1ccc(-c2nc(CSc3nncs3)cs2)cc1OC,13,27,.,0,.,2
CN(C)c1ccc(/C=C/C(O)=C2/C(=O)N(C)C3(C)CC2c2ccccc2O3)cc1 (configuration not stated),54*,53*,-6,3,-1,12
O=C1CSC(c2ccccc2F)N1CCN1CCCCC1 (configuration not stated),8,3,-23,1,0,-1
Cc1cccc(-n2c(SCC(=O)Nc3nonc3C)nnc2-c2ccoc2C)c1,14,-1,11,0,-1,34*
CC1CCN(Cc2ccc(NC(=O)C3CCN(c4nnc(-n5cccc5)s4)CC3)cc2)CC1,-5,4,-5,1,5,-6
Cc1cc2oc3c(c(=O)c2cc1C)C(c1cccc(Br)c1)N(Cc1ccco1)C3=O (configuration not stated),14,-5,3,0,-2,3
Cc1ccc(Cl)cc1N1CCN(C(=O)C2CCN(S(=O)(=O)c3c(C)nn(C)c3C)CC2)CC1,11,4,27,0,0,0
CCOc1ccc(-c2nc(-c3ccccc3)no2)cc1OCC,-21,-14,108*,0,14*,0
CCOC(=O)c1c(C)oc2c1c(C=NCC1CCCO1)c(O)c1ccccc12 (configuration not stated),64*,31*,1,0,-1,-3
CCN(CC)CCCN1C(=O)C(=O)/C(=C(/O)c2ccc3c(c2)OCO3)C1c1ccccn1 (configuration not stated),2,7,-5,0,-1,0
Cc1cccc(OCC(O)Cn2c(NCc3cccnc3)nc3c2c(=O)[nH]c(=O)n3C)c1 (configuration not stated),-13,12,-2,-1,-1,0
Cc1ccc(C2C(C#N)=C(N)Oc3c2sc2ccccc32)o1 (configuration not stated),31,14,-43,0,-2,0
Clc1ccc2nc(N3CCNCC3)nc(-c3ccccc3)c2c1,.,-4,-50,14*,18*,55*
CCN1CCN(c2ncc(C(=O)Nc3cc(Cl)ccc3OC)c3ccccc23)CC1,-10,20,22,40*,-1,0
SMILES,5-HT1A blocker,HTR1E antagonist,S1P1 ag-PAM,HTR1E agonist,S1P3 agonist,5HT1a ag
COc1cc2c(cc1OC)CN(C(=O)c1ccc(OC)c(S(=O)(=O)N3CCOCC3)c1)CC2,-6,4,-4,1,0,-4
N#Cc1nc(COc2ccc(F)cc2)oc1N1CCCC1,-4,1,.,2,.,3
CCOc1ccc(N(CC(=O)Nc2ccc(C)c(C)c2)S(=O)(=O)c2c(C)noc2C)cc1,18,6,28,0,-2,0
O=C(CCN1CCN(c2ccc(F)cc2)CC1)Nc1ccc(F)cc1,36,4,-22,-1,-1,0
CC(c1ccco1)N(C(=O)CSc1ccc(Br)cc1)c1ccccn1 (configuration not stated),9,-10,0,-1,0,-2
CCC(C)c1ccc2oc(-c3ccc(NC(=O)Cn4cnc5c(=O)n(C)c(=O)n(C)c54)cc3)nc2c1 (configuration not stated),9,-5,111*,2,0,8
COc1cccc2cc(C(=O)n3ccc(C)n3)c(=O)oc12,2,-2,-4,0,0,-2
CCC(C)(C(=O)NC1CCCC1)N(Cc1cccs1)C(=O)Cc1cccs1 (configuration not stated),59*,8,.,-1,.,0
Cc1cccc(-n2ncc3c(NCc4ccccc4)ncnc32)c1,11,26,18,0,0,1
CCn1cc(C(=O)Nc2ccc(NC(=O)c3ccco3)cc2)c(=O)c2ccc(C)nc21,-6,9,-9,-1,1,-5
O=S(=O)(c1ccccc1)N1CCN(C2CCCCCCC2)CC1,7,-1,.,33*,-1,1
CC(=O)NC(Cc1ccccc1F)C(=O)NC1CCN(C(=O)c2cnccn2)CC1 (configuration not stated),-13,-8,8,0,1,0
O=C(Nc1ccon1)c1csc2c1CCCC2,-18,-10,0,8.9*,0,-2
N=c1n(CCN2CCCCC2)c2ccccc2n1CC(O)COc1ccccc1 (configuration not stated),49*,-9,-15,0,0,-1
CC(C)(C)OC(=O)NCCc1nnc(S(=O)(=O)Cc2ccc(Cl)cc2Cl)o1,69*,12,46,-1,-2,0
Clc1ccc(OCc2nnc(SCc3nc4ccccc4[nH]3)n2Cc2ccco2)cc1,1,3,61*,1,-1,-1
CCOc1ccccc1NC(=O)CN(c1cc(C)cc(C)c1)S(=O)(=O)c1c(C)noc1C,3,-10,14,0,-1,1
CCc1nc(SCc2cc(Cl)ccc2OC)n[nH]1,-11,-2,-1,0,-1,-1
Cc1ccc2[nH]c(=O)c(C(c3nnnn3C3CCCC3)N(Cc3cccnc3)Cc3ccco3)cc2c1 (configuration not stated),3,-2,-24,3,0,98*
CN(CC(=O)N1CCc2ccccc21)S(=O)(=O)c1ccc(Br)s1,-10,-7,.,0,.,-1
CCCc1nc2oc3c(NCCOCCO)ncnc3c2c2c1COC(C)(C)C2,7,30*,6,-1,-1,1
Cc1cccc(OCCn2c(NC(=O)c3ccco3)nc3ccccc32)c1,55*,-10,3,0,-1,-1

# Source: PubChem BioAssay (The Scripps Research Institute Molecular Screening Center)
